Activity calls are given as the source filed them. No cut-off for these calls is given here.
Key:
Histone deacetylase 1 = Histone deacetylase 1 (Homo sapiens, UniProt Q13547); assay: Inhibition of recombinant human HDAC1 expressed in baculovirus infected insect High5 cells using Ac-Lys-Tyr-Lys (epsilon-acetyl)-AMC as substrate after 24 hrs by fluorescence assay
Histone deacetylase 2 = Histone deacetylase 2 (Homo sapiens, UniProt Q92769); assay: Inhibition of recombinant human HDAC2 expressed in baculovirus infected insect High5 cells using Ac-Lys-Tyr-Lys (epsilon-acetyl)-AMC as substrate after 24 hrs by fluorescence assay
Histone deacetylase 2, sequence (Q92769 whole entry): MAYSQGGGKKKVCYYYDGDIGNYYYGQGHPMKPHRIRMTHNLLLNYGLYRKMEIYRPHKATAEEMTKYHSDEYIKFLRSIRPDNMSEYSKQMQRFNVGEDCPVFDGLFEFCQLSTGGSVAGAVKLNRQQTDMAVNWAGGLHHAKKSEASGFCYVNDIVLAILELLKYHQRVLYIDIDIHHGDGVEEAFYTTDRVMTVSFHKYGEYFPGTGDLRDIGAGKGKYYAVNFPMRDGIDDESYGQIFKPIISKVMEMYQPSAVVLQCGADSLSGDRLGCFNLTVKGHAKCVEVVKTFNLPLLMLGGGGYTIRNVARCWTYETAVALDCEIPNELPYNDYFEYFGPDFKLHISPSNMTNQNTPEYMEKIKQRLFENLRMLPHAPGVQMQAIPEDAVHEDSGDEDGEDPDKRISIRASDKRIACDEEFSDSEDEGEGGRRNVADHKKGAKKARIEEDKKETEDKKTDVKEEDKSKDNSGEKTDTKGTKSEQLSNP

Histone deacetylase 3 = Histone deacetylase 3 (Homo sapiens, UniProt O15379); assay: Inhibition of recombinant human HDAC3 expressed in baculovirus infected insect High5 cells using Ac-Lys-Tyr-Lys (epsilon-acetyl)-AMC as substrate after 3 hrs by fluorescence assay
Histone deacetylase 3, sequence (O15379 whole entry): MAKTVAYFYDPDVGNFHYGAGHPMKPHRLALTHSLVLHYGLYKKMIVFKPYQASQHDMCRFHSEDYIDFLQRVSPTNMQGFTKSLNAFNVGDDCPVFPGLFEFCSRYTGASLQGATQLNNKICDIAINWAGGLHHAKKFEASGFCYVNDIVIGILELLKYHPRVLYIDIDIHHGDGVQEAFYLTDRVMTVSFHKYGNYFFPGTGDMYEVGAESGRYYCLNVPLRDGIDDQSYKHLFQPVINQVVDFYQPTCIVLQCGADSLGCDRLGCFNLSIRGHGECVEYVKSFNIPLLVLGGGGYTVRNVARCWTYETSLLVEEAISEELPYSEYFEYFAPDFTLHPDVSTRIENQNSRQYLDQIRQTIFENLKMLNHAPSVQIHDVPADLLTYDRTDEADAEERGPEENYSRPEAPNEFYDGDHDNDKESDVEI

A549 = assay: Cytotoxicity against human A549 cells assessed as growth inhibition after 72 hrs by MTT assay; type: functional, cell-based; details: A549, 72 h
Method in brief: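 A549 human lung adenocarcinoma cells were seeded at 2000–3000 cells/well and held 24 h at 37 °C in 5% CO2. They were then exposed to a range of compound concentrations for 72 h at 37 °C. MTT (5 mg/mL stock) was added for 3 h, the medium was removed, formazan was dissolved in DMSO, and absorbance was read at 550 nm.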

[1] = Cytotoxicity against human HCT116 cells assessed as growth inhibition after 72 hrs by MTT assay; type: functional, cell-based; details: HCT-116, 72 h
Method in brief: (§1)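 Cells were seeded at 2000–3000 per well and pre-incubated 24 h at 37 °C, 5% CO2. A concentration range of compound was then added for 72 h. MTT (5 mg/mL) was added for 3 h, the medium removed, and formazan dissolved in DMSO. Absorbance was read at 550 nm as the viable-cell measure.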

SW-620 = assay: Cytotoxicity against human SW620 cells assessed as growth inhibition after 72 hrs by MTT assay; type: functional, cell-based; details: SW-620, 72 h; method in brief: as §1
[2] = Cytotoxicity against human Hep3B cells assessed as growth inhibition after 72 hrs by MTT assay; type: functional, cell-based, Hep 3B2; method in brief: as §1
HepG2 = assay: Cytotoxicity against human HepG2 cells assessed as growth inhibition after 72 hrs by MTT assay; type: functional, cell-based; details: HepG2, 72 h; method in brief: as §1
[3] = Cytotoxicity against human MHCC97H cells assessed as growth inhibition after 72 hrs by MTT assay; type: functional, cell-based; method in brief: as §1
[4] = Cytotoxicity against human SNU5 cells assessed as growth inhibition after 72 hrs by MTT assay; type: functional, cell-based; details: SNU-5, 72 h; method in brief: as §1
[5] = Cytotoxicity against human SNU16 cells assessed as growth inhibition after 72 hrs by MTT assay; type: functional, cell-based; details: SNU-16, 72 h; method in brief: as §1
[6] = Cytotoxicity against human MKN45 cells assessed as growth inhibition after 72 hrs by MTT assay; type: functional, cell-based; details: MKN-45, 72 h; method in brief: as §1
[7] = Cytotoxicity against human PANC1 cells assessed as growth inhibition after 72 hrs by MTT assay; type: functional, cell-based; details: PANC-1, 72 h; method in brief: as §1
SJSA-1 = assay: Cytotoxicity against human SJSA1 cells assessed as growth inhibition after 72 hrs by MTT assay; type: functional, cell-based; details: SJSA-1, 72 h; method in brief: as §1
Tubulin (Homo sapiens) = Tubulin (Homo sapiens) (UniProt P68371+Q9H4B7+P0DPH7+P68366+Q13509+Q71U36+P04350+Q3ZCM7+P07437+P68363+Q9BQE3+Q6PEY2+Q13885+Q9BVA1+Q9BUF5); assay: Inhibition of tubulin (unknown origin) polymerization at 10 uM; type: protein-complex assay
[8] = Cell cycle arrest in human HCT116 cells assessed as accumulation at G2/M phase at 10 to 20 nM after 24 hrs by flow cytometric analysis; type: functional, cell-based; details: HCT-116

Histone deacetylase 1, sequence (Q13547 whole entry): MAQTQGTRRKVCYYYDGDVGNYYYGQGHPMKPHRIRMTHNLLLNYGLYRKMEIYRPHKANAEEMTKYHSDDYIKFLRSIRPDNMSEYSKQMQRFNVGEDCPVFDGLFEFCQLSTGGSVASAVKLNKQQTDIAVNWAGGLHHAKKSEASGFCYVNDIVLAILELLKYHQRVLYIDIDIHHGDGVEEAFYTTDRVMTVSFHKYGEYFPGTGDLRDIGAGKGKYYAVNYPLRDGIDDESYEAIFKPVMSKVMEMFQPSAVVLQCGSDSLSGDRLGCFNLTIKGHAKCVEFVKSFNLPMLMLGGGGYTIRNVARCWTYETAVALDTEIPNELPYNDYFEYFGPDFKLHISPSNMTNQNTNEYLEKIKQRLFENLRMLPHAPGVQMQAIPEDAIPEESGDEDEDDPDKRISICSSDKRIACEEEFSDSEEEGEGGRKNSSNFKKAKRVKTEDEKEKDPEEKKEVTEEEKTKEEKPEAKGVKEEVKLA

SMILES | IC50 (Histone deacetylase 1) [nM] | IC50 (Histone deacetylase 2) [nM] | IC50 (Histone deacetylase 3) [nM] | IC50 (A549) [nM] | IC50 [1] [nM] | IC50 (SW-620) [nM] | IC50 [2] [nM] | IC50 (HepG2) [nM] | IC50 [3] [nM] | IC50 [4] [nM] | IC50 [5] [nM] | IC50 [6] [nM] | IC50 [7] [nM] | IC50 (SJSA-1) [nM] | inhibition (Tubulin (Homo sapiens)) | Activity [8]
COc1cc2c(c(OC)c1OC)-c1ccc(OC)c(=O)cc1[C@@H](NCc1ccc(C(=O)Nc3cc(-c4cccs4)ccc3N)cc1)CC2 | 3320 | 270 | 1470 | 1040 |  |  |  |  |  |  |  |  |  |  |  | 
Nc1ccccc1NC(=O)c1ccc(CNc2nccc(-c3cccnc3)n2)cc1 [MOCETINOSTAT] |  |  |  | 2080 | 396 | 419 | 823 | 876 | 4560 | 1010 | 142 | 610 | 26800 | 3620 |  | 
COc1cc2c(c(OC)c1OC)-c1ccc(OC)c(=O)cc1[C@@H](NCc1cccc(C(=O)Nc3ccccc3N)c1)CC2 | > 34400 | > 34400 | > 34400 | 354 |  |  |  |  |  |  |  |  |  |  | Active | 
COc1cc2c(c(OC)c1OC)-c1ccc(OC)c(=O)cc1[C@@H](NCc1ccc(C(=O)Nc3ccccc3N)cc1)CC2 | 12500 | 6730 | 11200 | 106 | 5 | 2 | 5 | 14 | 43 | 14 | 2 | 2 | 5 | 9 | Active | Active
COc1cc2c(c(OC)c1OC)-c1ccc(OC)c(=O)cc1[C@@H](NC(=O)c1ccc(C(=O)Nc3ccccc3N)cc1)CC2 | 15900 | 10400 | 12100 | 1620 |  |  |  |  |  |  |  |  |  |  |  | 
COc1cc2c(c(OC)c1OC)-c1ccc(OC)c(=O)cc1[C@@H](NC(C)=O)CC2 [COLCHICINE] | > 50100 | > 50100 | > 50100 | 105 | 40 | 5 | 14 | 27 | 110 | 34 | 5 | 2 | 21 | 8 |  | Active
COc1cc2c(c(OC)c1OC)-c1ccc(OC)c(=O)cc1[C@@H](NC(=O)c1ccc(C(=O)Nc3cc(-c4cccs4)ccc3N)cc1)CC2 | 2240 | 380 | 1970 | 740 |  |  |  |  |  |  |  |  |  |  |  | 
COc1cc2c(c(OC)c1OC)-c1ccc(OC)c(=O)cc1[C@@H](NC(=O)c1cccc(C(=O)Nc3cc(-c4cccs4)ccc3N)c1)CC2 | 1500 | 190 | 1490 | 2790 | 39 | 4 | 10 | 20 | 339 | 119 | 5 | 2 | 19 | 27 | Active | Active
COc1cc2c(c(OC)c1OC)-c1ccc(OC)c(=O)cc1[C@@H](NC(=O)c1cccc(C(=O)Nc3ccccc3N)c1)CC2 | 9620 | 4910 | 10800 | 3430 |  |  |  |  |  |  |  |  |  |  |  | 
COc1cc2c(c(OC)c1OC)-c1ccc(OC)c(=O)cc1[C@@H](NCc1cccc(C(=O)Nc3cc(-c4cccs4)ccc3N)c1)CC2 | 25500 | 5410 | 19700 | 393 |  |  |  |  |  |  |  |  |  |  |  | 
